In ChEMBL document CHEMBL5365542, “Difluoromethyl-1,3,4-oxadiazoles Are Selective, Mechanism-Based, and Essentially Irreversible Inhibitors of Histone Deacetylase 6” (J Med Chem, 2023):
Numbering of substitutions follows the chain as printed. Activity calls are given as the source filed them. The rule behind the calls is not given here.

Legend:
[1] = target: T1, Histone deacetylase 6 (Danio rerio) (UniProt F8W4B7); assay: Irreversible inhibition of Danio rerio HDAC6 catalytic domain 2 assessed as enzyme catalysed ring opening by measuring 2-(Benzylamino)pyrimidine-5-carbohydrazide level at 100 uM incubated overnight by LC-MS analysis
T1 sequence (whole entry): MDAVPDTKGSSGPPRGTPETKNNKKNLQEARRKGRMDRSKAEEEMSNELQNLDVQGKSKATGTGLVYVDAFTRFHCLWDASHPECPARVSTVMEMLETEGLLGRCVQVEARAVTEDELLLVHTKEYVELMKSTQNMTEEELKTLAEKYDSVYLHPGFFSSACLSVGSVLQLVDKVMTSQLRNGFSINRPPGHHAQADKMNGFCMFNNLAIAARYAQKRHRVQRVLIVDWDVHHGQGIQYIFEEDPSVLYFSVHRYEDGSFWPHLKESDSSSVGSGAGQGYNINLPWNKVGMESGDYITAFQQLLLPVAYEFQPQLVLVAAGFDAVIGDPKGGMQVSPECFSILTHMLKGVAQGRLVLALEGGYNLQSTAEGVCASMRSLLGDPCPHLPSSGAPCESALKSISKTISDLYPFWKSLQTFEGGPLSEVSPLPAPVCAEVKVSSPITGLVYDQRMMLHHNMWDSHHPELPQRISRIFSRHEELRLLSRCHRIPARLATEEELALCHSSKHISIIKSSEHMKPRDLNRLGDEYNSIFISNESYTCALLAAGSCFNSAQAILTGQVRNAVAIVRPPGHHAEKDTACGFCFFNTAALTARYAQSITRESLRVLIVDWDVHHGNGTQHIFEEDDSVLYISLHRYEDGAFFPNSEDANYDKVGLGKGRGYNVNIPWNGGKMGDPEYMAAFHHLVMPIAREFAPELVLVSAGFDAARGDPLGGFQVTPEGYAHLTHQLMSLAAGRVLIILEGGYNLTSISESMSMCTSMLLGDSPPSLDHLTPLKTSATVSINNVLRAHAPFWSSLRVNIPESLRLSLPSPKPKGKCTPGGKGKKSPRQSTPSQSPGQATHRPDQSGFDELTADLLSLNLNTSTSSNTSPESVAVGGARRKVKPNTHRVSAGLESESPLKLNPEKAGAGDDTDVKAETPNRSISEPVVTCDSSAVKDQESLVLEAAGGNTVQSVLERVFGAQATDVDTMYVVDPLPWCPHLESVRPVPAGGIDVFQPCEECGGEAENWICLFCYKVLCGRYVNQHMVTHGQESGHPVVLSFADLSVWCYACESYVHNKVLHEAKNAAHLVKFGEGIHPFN
Summary of the method: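 Danio rerio HDAC6 catalytic domain 2 (zCD2), 50 μM, in 50 mM HEPES pH 7.5, 100 mM KCl, 1 mM TCEP, 5% glycerol, incubated overnight with 100 μM inhibitor (100 μL). Enzyme-free inhibitor controls run in parallel. Protein precipitated with methanol and filtered. Filtrate analysed by C18 reverse-phase UPLC-MS with a 2-min H2O/MeCN gradient.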

[2] = test system: T2, Histone deacetylase 6 (Danio rerio), F8W4B7 [H573A]; assay: Irreversible inhibition of Danio rerio HDAC6 H573A mutant catalytic domain 2 assessed as enzyme catalysed ring opening by measuring reduction in 2-(benzylamino)-N'-(2,2,2-trifluoroacetyl)pyrimidine-5-carbohydrazide formation at 100 uM incubated overnight by LC-MS analysis
T2 sequence (whole entry): T1 sequence (whole entry) with H573A
Summary of the method: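 Zebrafish HDAC6 CD2 mutants were made by site-directed mutagenesis and expressed in BL21(DE3). Enzyme at 50 μM was incubated overnight with 100 μM inhibitor in 50 mM HEPES pH 7.5, 100 mM KCl, 1 mM TCEP, 5% glycerol; an enzyme-free control was included. Protein was methanol-precipitated and filtered, and products were analysed by C18 UPLC-MS with a 2-min gradient.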

[3] = target: Histone deacetylase 4 (Homo sapiens) (UniProt P56524); assay: Inhibition of N-terminal GST-tagged/C-terminal His-tagged human HDAC4 (627 to 1084 residues) expressed in Sf9 insect cells using Boc-Lys(Tfa)-AMC as fluorogenic substrate at 10 uM preincubated for 60 mins followed by substrate addition and measured after 90 mins by microplate reader analysis relative to control; conditions: time 150.0 min
Chain of Histone deacetylase 4 (Homo sapiens) (P56524 whole entry, the tested form may be a part): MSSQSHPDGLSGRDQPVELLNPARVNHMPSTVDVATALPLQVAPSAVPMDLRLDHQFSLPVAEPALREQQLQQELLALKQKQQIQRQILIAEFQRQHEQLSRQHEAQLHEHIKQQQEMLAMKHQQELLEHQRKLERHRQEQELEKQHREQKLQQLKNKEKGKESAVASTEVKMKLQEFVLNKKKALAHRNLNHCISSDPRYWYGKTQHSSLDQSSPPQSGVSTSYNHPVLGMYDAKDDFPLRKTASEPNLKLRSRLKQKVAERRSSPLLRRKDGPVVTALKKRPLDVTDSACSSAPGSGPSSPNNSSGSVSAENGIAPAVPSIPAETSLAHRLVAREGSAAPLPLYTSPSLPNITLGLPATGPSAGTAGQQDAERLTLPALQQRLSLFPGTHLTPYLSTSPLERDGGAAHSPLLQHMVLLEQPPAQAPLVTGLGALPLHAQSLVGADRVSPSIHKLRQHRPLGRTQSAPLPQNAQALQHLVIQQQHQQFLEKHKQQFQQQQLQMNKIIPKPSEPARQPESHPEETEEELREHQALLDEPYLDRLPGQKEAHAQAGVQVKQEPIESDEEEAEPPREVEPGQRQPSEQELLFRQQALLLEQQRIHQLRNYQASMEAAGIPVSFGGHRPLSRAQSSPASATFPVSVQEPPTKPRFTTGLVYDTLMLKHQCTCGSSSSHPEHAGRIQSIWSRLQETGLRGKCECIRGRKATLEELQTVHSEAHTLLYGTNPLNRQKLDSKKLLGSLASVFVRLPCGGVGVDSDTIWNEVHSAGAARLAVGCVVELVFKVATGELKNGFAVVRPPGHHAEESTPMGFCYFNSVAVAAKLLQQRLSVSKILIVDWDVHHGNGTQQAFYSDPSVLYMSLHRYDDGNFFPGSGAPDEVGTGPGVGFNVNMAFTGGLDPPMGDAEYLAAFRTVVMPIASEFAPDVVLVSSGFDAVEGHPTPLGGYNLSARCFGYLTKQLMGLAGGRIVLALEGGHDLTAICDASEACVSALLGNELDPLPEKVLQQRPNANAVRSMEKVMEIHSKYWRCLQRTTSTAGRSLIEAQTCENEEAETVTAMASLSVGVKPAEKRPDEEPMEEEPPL
Summary of the method: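 Recombinant human HDAC4 was preincubated with inhibitor for 60 min at 25 °C in Tris-HCl pH 8.0/BSA buffer. Boc-Lys(Tfa)-AMC (42.86 μM solution) was then added for 90 min at 37 °C, followed by trypsin for 30 min at 37 °C. Fluorescence was read at ex 355/em 460. Tested at least twice in duplicate.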

SMILES	Activity [1] [µM]	inhibition [2]	inhibition [3] [%]
FC(F)c1nnc(-c2cnc(NCc3ccccc3)nc2)o1	9	Active	< 15
FC(F)(F)c1nnc(-c2cnc(NCc3ccccc3)nc2)o1	18	Active	< 15
